Active and inactive are the calls of the source. The rule behind the calls is not given here.
Legend:
[1] = test system: Drosophila melanogaster; experiment: Inhibition of calcium oxalate crystallization in Oregon R Drosophila melanogaster malpighian tubule model at 100 uM preincubated with test compound alone for 20 mins followed by addition of calcium oxalate along with test compound measured after 1 hr by DIC microscopy; format: functional
Method in brief: (§1)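 Malpighian tubules dissected from wild-type Oregon R female flies. Tubules preincubated in iPBS with 100 μM for 20 min, then given 100 μM plus Na-oxalate for 1 h, with solutions renewed every 15 min. Controls received oxalate alone. The first 600 μm of anterior tubule imaged by DIC birefringence. Crystal number and area measured with ImageJ. n=12 per group; means ± SE.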

[2] = test system: MDCK1; experiment: Increase in intracellular AxA1 expression in MDCK1 cells at 50 uM after 3 hrs by laser scanning confocal microscopic method; format: functional, cell-based; settings: Canis lupus familiaris
Method in brief: (§2)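 MDCKI cells grown overnight on collagen-coated chamber slides and treated ± 50 μM for 3 h. Fixed in 4% paraformaldehyde. Intracellular staining done with 0.2% Triton permeabilization; surface staining done without permeabilization. Rabbit anti-annexin A1 applied overnight at 4°C, then Alexa Fluor 488 anti-rabbit secondary. Nuclei counterstained with TOTO-3. Imaged by confocal microscopy, 63× oil objective.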

[3] = Inhibition of AxA1 expression in MDCK1 cell surface at 50 uM after 3 hrs by laser scanning confocal microscopic method relative to control; format: functional; settings: Canis lupus familiaris, MDCK1, 3 h; method in brief: as §2
[4] = Effect on total alpha-enolase expression in MDCK1 cells at 50 uM after 3 hrs by Western blot method; format: ADME, cell-based, Canis lupus familiaris; settings: dog, mdck1, 3 h
Method in brief: (§3)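 MDCKI cells seeded at 5×10^5 per well and treated with 50 μM for 3 h. Cytosolic fraction extracted with PIPES/EDTA/0.02% digitonin buffer for 10 min at 4°C. Membrane fraction taken from the pellet in SDS/Tris pH 6.8 buffer. Whole lysate prepared separately. 30 μg protein per lane on 7.5% gel; blots probed for annexin A1, HSP90 and α-enolase, with β-actin as loading control. Bands read by ECL densitometry. Mean ± SEM, n=3.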

[5] = Effect on total AxA1 expression in MDCK1 cells at 50 uM after 3 hrs by Western blot method; format: ADME, cell-based, Canis lupus familiaris; settings: dog, mdck1, 3 h; method in brief: as §3
[6] = test system: MDCK1; experiment: Upregulation of alpha-enolase expression in cytosolic fractions of MDCK1 cells at 50 uM after 3 hrs by Western blot method; format: functional, cell-based; settings: Canis lupus familiaris; method in brief: as §3
[7] = test system: MDCK1; experiment: Upregulation of HSP90 expression in cytosolic fractions of MDCK1 cells at 50 uM after 3 hrs by Western blot method; format: functional, cell-based; settings: Canis lupus familiaris; method in brief: as §3
[8] = test system: MDCK1; experiment: Downregulation of alpha-enolase expression in membrane fractions of MDCK1 cells at 50 uM after 3 hrs by Western blot method; format: functional, cell-based; settings: Canis lupus familiaris; method in brief: as §3
[9] = test system: MDCK1; experiment: Upregulation of AxA1 expression in cytosolic fractions of MDCK1 cells at 50 uM after 3 hrs by Western blot method; format: functional, cell-based; settings: Canis lupus familiaris; method in brief: as §3
[10] = test system: MDCK1; experiment: Downregulation of AxA1 expression in membrane fractions of MDCK1 cells at 50 uM after 3 hrs by Western blot method; format: functional, cell-based; settings: Canis lupus familiaris; method in brief: as §3
[11] = test system: MDCK1; experiment: Downregulation of HSP90 expression in membrane fractions of MDCK1 cells at 50 uM after 3 hrs by Western blot method; format: functional, cell-based; settings: Canis lupus familiaris; method in brief: as §3
[12] = Inhibition of cell surface associated calcium oxalate monohydrate crystal levels in MDCK1 cells preincubated for 3 to 6 hrs followed by calcium oxalate monohydrate crystal addition measured after 30 mins by phase contrast microscopy relative to control; format: functional, Canis lupus familiaris
Method in brief: (§4)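 MDCKI cells seeded at 5×10^5 per well and cultured for 24 h. Pretreated at 0–50 μM for 3 h (concentration series), or at 25 or 50 μM for 1, 3 or 6 h (time course). Cells then washed and exposed to COM crystals (100 μg/mL) for 30 min, followed by five washes with plain medium. Adherent crystals counted by phase-contrast microscopy in 15 random high-power fields, ×400.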

[13] = Effect on total HSP90 expression in MDCK1 cells at 50 uM after 3 hrs by Western blot method; format: ADME, cell-based, Canis lupus familiaris; settings: dog, mdck1, 3 h; method in brief: as §3
[14] = test system: MDCK1; experiment: Inhibition of calcium oxalate monohydrate crystal binding to MDCK1 cell surface preincubated for 3 hrs followed by calcium oxalate monohydrate crystal addition measured after 30 mins by phase contrast microscopy; format: functional, cell-based; settings: Canis lupus familiaris; method in brief: as §4
[15] = Cytotoxicity against MDCK1 cells assessed as decrease in cell viability up to 155 +/- 4 uM after 24 hrs by MTT assay; format: cell-based, Canis lupus familiaris; settings: dog, mdck1, 24 h
[16] = test system: Drosophila melanogaster; experiment: Inhibition of calcium oxalate crystal size in Oregon R Drosophila melanogaster malpighian tubule model at 100 uM preincubated with test compound alone for 20 mins followed by addition of calcium oxalate along with test compound measured after 1 hr by DIC microscopy; format: functional; method in brief: as §1
[17] = test system: Drosophila melanogaster; experiment: Inhibition of total calcium oxalate crystal area in Oregon R Drosophila melanogaster malpighian tubule model at 100 uM preincubated with test compound alone for 20 mins followed by addition of calcium oxalate along with test compound measured after 1 hr by DIC microscopy; format: functional; method in brief: as §1
[18] = Antioxidant activity assessed as DPPH radical scavenging activity incubated in dark for 20 mins; format: functional
Method in brief: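 Compound stock 1 mM in DMSO; 2–20 μL portions made up to 40 μL with DMSO and added to 1.96 mL of 0.1 mM DPPH. Held at RT for 20 min in the dark, then absorbance read at 517 nm. DPPH alone served as control. % radical scavenging = (control − test)/control × 100.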

[19] = Cytotoxicity against MDCK1 cells assessed as decrease in cell viability after 24 hrs by MTT assay; format: cell-based; settings: Canis lupus familiaris, MDCK1, 24 h
Method in brief: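 MDCKI cells seeded at 1×10^4 per well, exposed 24 h to 0, 5, 10, 25, 50 μM (in DMSO/PBS). MTT (5 mg/mL working solution) added for 3 h at 37°C, then stop solution; OD read at 570 nm. Viability expressed as percent of untreated control after blank subtraction; IC50 reported. Means ± S.D. of three independent experiments.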

[20] = test system: MDCK1; experiment: Inhibition of calcium oxalate monohydrate crystal binding to MDCK1 cell surface at 10 uM preincubated for 3 hrs followed by calcium oxalate monohydrate crystal addition measured after 30 mins by phase contrast microscopy; format: functional, cell-based; settings: Canis lupus familiaris
Method in brief: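 MDCKI cells (5×10^5 per well) cultured 24 h in complete medium, pretreated 3 h with 0, 1 or 10 μM, washed with PBS, then exposed 30 min to COM crystals (100 μg/mL medium). Unbound crystals removed by five washes with plain DMEM. Adherent crystals counted by phase-contrast microscopy in 15 random high-power fields per well.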

## COC(=O)[C@]1(O)C[C@@H](OC(=O)c2cc(O)c(O)c(O)c2)[C@@H](OC(=O)c2cc(O)c(O)c(O)c2)[C@H](OC(=O)c2cc(O)c(O)c(O)c2)C1
[1]
  inhibition: Active
[2]
  Activity: Active
[3]
  inhibition at 50 µM: 50%
[4]
  Activity: Non-Toxic
[5]
  Activity: Non-Toxic
[6]
  Activity: Active
[7]
  Activity: Active
[8]
  Activity: Active
[9]
  Activity: Active
[10]
  Activity: Active
[11]
  Activity: Active
[12]
  inhibition (INH): 50%
[13]
  Activity: Non-Toxic
[14]
  inhibition: Dose-dependent effect
[15]
  Activity: Non-Toxic
[16]
  inhibition: Active
[17]
  inhibition: Active
[18]
  EC50: 11 µM

## COC(=O)[C@]1(O)C[C@@H](O)[C@@H](O)[C@H](O)C1
[19]
  IC50: 120 µM
[18]
  Activity: inactive

## O=C(O)c1cc(O)c(O)c(O)c1 [GALLIC ACID]
[20]
  inhibition: Active
[19]
  IC50: 34 µM
[18]
  EC50: 3 µM

## O=C1O[C@H]([C@@H](O)CO)C(O)=C1O [ASCORBIC ACID]
[18]
  EC50: 45 µM

From ChEMBL document CHEMBL4043284, “The Synthesized Plant Metabolite 3,4,5-Tri-O-Galloylquinic Acid Methyl Ester Inhibits Calcium Oxalate Crystal Growth in a Drosophila Model, Downregulates Renal Cell Surface Annexin A1 Expression, and Decreases Crystal Adhesion to Cells” (J Med Chem, 2018)
